Among the data in ChEMBL document CHEMBL1125378, “alpha-Methyl polyamines: metabolically stable spermidine and spermine mimics capable of supporting growth in cells depleted of polyamines” (J Med Chem, 1992) are Level (nM (mg of protein)-1) and tR values, retold here.

Molecules are shown by their SMILES.

For data set [1], the system named is SV3T3. Kind of data set: Compound level in 72 hr DFMO (5 mM)-treated SV3T3 cells after exposure to 1 uM 1,12-dimethylspermine. To be noted: Mus musculus.
Data set [2] relates to SV3T3. Kind of data set: Compound level in 96 hr DFMO (5 mM)-treated SV3T3 cells after exposure to 10 uM 1,12-dimethylspermine. Conditions: Mus musculus. The format is functional, cell-based.
The subject of data set [3] is L1210. Kind of data set: Compound level in 72 hr DFMO (5 mM)-treated L1210 cells after exposure to 10 uM 1,12-dimethylspermine. In kind it is functional, cell-based. Conditions: Mus musculus. The procedure, abridged:
(§1)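 L1210 cells held in 5 mM DFMO for 72 h before polyamine addition and through a further 72 h, refed at 72 h; controls without DFMO cultured 72 h in total. Intracellular polyamines reported as nmol/mg protein (detection limit 0.2). Mean ± SD from at least four separate experiments.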

A short description of data set [4]: Retention time was determined. In kind it is ADME.
The subject of data set [5] is HT-29. Kind of data set: Compound level in 72 hr DFMO (5 mM)-treated HT-29 cells after exposure to 10 uM 1,12-dimethylspermine. To be noted: Homo sapiens, in the assay text read “120 hr” for “72 hr”. The format is functional, cell-based. The procedure, abridged: (§2)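 HT29 experiment B: 5 mM DFMO for 120 h before addition and throughout a further 96 h; refed at 96 h. Cells without DFMO cultured 96 h in total. Polyamines measured as nmol/mg protein (detection limit 0.2). SD from at least four separate experiments.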

In data set [6] the test system is HT-29. Kind of data set: Compound level in 72 hr DFMO (5 mM)-treated HT-29 cells after exposure to 25 uM 1,12-dimethylspermine. The format is functional, cell-based. Conditions: Homo sapiens, in the assay text read “120 hr” for “72 hr”. An outline of the steps:
as §2

Data set [7] concerns SV3T3. Kind of data set: Compound level in 96 hr DFMO (5 mM)-treated SV3T3 cells after exposure to 25 uM 1,12-dimethylspermine. The format is functional, cell-based. To be noted: Mus musculus.
Data set [8] relates to HT-29. Kind of data set: Compound level in 72 hr DFMO (5 mM)-treated HT-29 cells after exposure to 10 uM 1-methylspermidine. In kind it is functional, cell-based. Conditions: Homo sapiens. The procedure, abridged: (§3)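 HT29 cells pretreated with 5 mM DFMO for 120 h, then polyamine added and culture continued with DFMO for 72 h (experiment A); refed at 96 h. Cellular polyamine content given as nmol/mg protein (detection limit 0.2). SD from at least four separate experiments.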

Data set [9] concerns SV3T3. Kind of data set: Compound level in 72 h DFMO (5 mM)-treated SV3T3 cells after exposure to 10 uM 1-methylspermidine. The format is functional, cell-based. To be noted: Mus musculus. The procedure, abridged:
(§4)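 SV-3T3 fibroblasts (experiment A) held in 5 mM DFMO for 72 h before polyamine addition and throughout a further 72 h. Intracellular polyamines expressed as nmol/mg protein (detection limit 0.05). SD from at least four separate experiments, or duplicate where no SD is given.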

Data set [10] has as its system HT-29. Kind of data set: Compound level in 72 hr DFMO (5 mM)-treated HT-29 cells after exposure to 25 uM 1-methylspermidine. The format is functional, cell-based. Conditions: Homo sapiens. The procedure, abridged:
as §3

For data set [11], the system named is SV3T3. Kind of data set: Compound level in 72 hr DFMO (5 mM)-treated SV3T3 cells after exposure to 25 uM 1-methylspermidine. The format is functional, cell-based. Conditions: Mus musculus. An outline of the steps: as §4
In data set [12] the test system is HT-29. Kind of data set: Compound level in 72 hr DFMO (5 mM)-treated HT-29 cells after exposure to 10 uM 1-methylspermine. The format is functional, cell-based. To be noted: Homo sapiens. The procedure, abridged:
as §3

Data set [13] deals with SV3T3. Kind of data set: Compound level in 72 hr DFMO (5 mM)-treated SV3T3 cells after exposure to 10 uM 1-methylspermine. In kind it is functional, cell-based. To be noted: Mus musculus. The procedure, abridged:
as §4

Data set [14] relates to SV3T3. Kind of data set: Compound level in 72 hr DFMO (5 mM)-treated SV3T3 cells after exposure to 25 uM 1-methylspermine. The format is functional, cell-based. To be noted: Mus musculus. The procedure, abridged: as §4
Data set [15] has as its system SV3T3. Kind of data set: Compound level in 72 hr DFMO (5 mM)-treated SV3T3 cells after exposure to 1 uM 1-methylspermidine. The format is functional, cell-based. Conditions: Mus musculus. An outline of the steps:
as §4

The test system of data set [16] is SV3T3. Kind of data set: Compound level in 72 hr DFMO (5 mM)-treated SV3T3 cells after exposure to 1 uM 1-methylspermine. The format is functional, cell-based. To be noted: Mus musculus. An outline of the steps:
as §4

Data set [17] has as its system L1210. Kind of data set: Compound level in 72 hr DFMO (5 mM)-treated L1210 cells after exposure to 10 uM 1-methylspermidine. The format is functional, cell-based. Conditions: Mus musculus. An outline of the steps: as §1
The subject of data set [18] is L1210. Kind of data set: Compound level in 72 hr DFMO (5 mM)-treated L1210 cells after exposure to 10 uM 1-methylspermine. The format is functional, cell-based. Conditions: Mus musculus. The procedure, abridged: as §1
The subject of data set [19] is HT-29. Kind of data set: Compound level in 72 hr DFMO (5 mM)-treated HT-29 cells after exposure to 25 uM 1-methylspermine. The format is functional, cell-based. To be noted: Homo sapiens. The procedure, abridged: as §3

Take `CC(N)CCNCCCCNCCC(C)N` (configuration not stated): the Level (nM (mg of protein)-1) in the data set on SV3T3 [1] was 4.2; in the data set on SV3T3 [2], 29.4; in the data set with L1210 [3] it was 61.9; with HT-29 [5] it was 18.2; in the data set with HT-29 [6], 17.3; in the data set with SV3T3 [7] it was 24.8. Further, the tR in data set [4] was 40.9 min.

For `CC(N)CCNCCCCN` (configuration not stated), the Level (nM (mg of protein)-1) with HT-29 [8] came to 13.3; in the data set on SV3T3 [9] it was 26.8; in the data set on HT-29 [10] it was 16.8; in the data set with SV3T3 [11], 31.2; in the data set with SV3T3 [2] it was 1.2; in the data set on HT-29 [12], 0.2. Besides, the Level (nM (mg of protein)-1) worked out at 2.7 with SV3T3 [13]; 0.4 with SV3T3 [14]; 11.8 in the data set with SV3T3 [15]; 0.6 in the data set on SV3T3 [16]; 67.2 in the data set with L1210 [17]. In addition, in data set [4], the tR was found to be 34.5 min.

Take `CC(N)CCNCCCCNCCCN` (configuration not stated): the Level (nM (mg of protein)-1) in the data set on HT-29 [8] is 7.8; with L1210 [18] it was 63.4; with SV3T3 [9], 4.2; with HT-29 [10], 8.6; with SV3T3 [11], 4.4; with HT-29 [19], 24.2. Also, the Level (nM (mg of protein)-1) in the data set on HT-29 [12] was 21.3; with SV3T3 [13] it was 33.7; with SV3T3 [14], 33.1; in the data set on SV3T3 [15], 2.4; with SV3T3 [16], 11.8; in the data set on L1210 [17], 7.8. This molecule registered a tR in data set [4] of 40.5 min.
